In the EternaBench riboswitch data:

Test system: MS2 coat protein
Assay: apparent Kd, MS2 coat protein; higher = weaker binding; RNA-MaP array; FMN 200 µM where present
Method in brief: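 Designs were transcribed by stalled E. coli RNA polymerase on Illumina sequencing-chip clusters. They were titrated with SNAP-549-labelled MS2 coat protein from 0.7 or 1.5 nM, doubling to 3 µM, in 100 mM Tris-HCl pH 7.5, 80 mM KCl, 4 mM MgCl2, BSA, DTT, yeast tRNA and Tween-20, without and then with constant ligand. The apparent Kd is the median of filtered per-cluster fits after normalisation of green signal to red-channel RNA signal and control-cluster median Fmax.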

[1] = designed as: OFF switch for flavin mononucleotide, no ligand
[2] = ligand present: flavin mononucleotide, designed as: OFF switch for flavin mononucleotide
[3] = designed as: ON switch for flavin mononucleotide, no ligand
[4] = ligand present: flavin mononucleotide, designed as: ON switch for flavin mononucleotide

Sequence	apparent Kd [1] [nM]	apparent Kd [2] [nM]	apparent Kd [3] [nM]	apparent Kd [4] [nM]
AGCUAGAGAGGAUAUACGUAGGAAAAAAAAGUCUGAUCCCUACAUGAGGAUCACCCAUGUAGAAGGCUCUGGCA	91.5	81.8		
GCGUACAUAUCAGGAUAUCAUUGAAUGGAUUAACUCAGUGAAUACAUGAGGAUCACCCAUGUUCUUGAGAAGGGAUUACUACGC	21	96.5		
CGAUAUUAUGCAGGAUAUCUCCCUUGAAUGUGGAGAGAAGGGCAUAGGGAGACAUAAGCCUUAUUACAUGAGGAUCACCCAUGU	10.3	9.31		
GCGAUUUUGUAAGGAUAUACACCAGUUUUAAGUGUAGAAGGUACUUACAUGAGGAUCACCCAUGUAUAAAUGUAUAAUAGUCGC			6.92	6.87
AACACUUAAAAGUGAGGCGAUAGGUAGGAUAUACAUGAGGAUCACCCAUGUAUGGGCUAUCUGCGGUAGAAGGACCUCUGGCCC	6.44	8.84		
CAGAACGUCUGAUGAGACCCGCGGCAGGAUAUGCCUGACGUGGACAUGAGGAUCACCCAUGUAAGGCAGAAGGGCCGUUCAGUG	23	95.5		
AAUUAUUUGUAGAAGGAAGGAGAUUUUGUAUUCUUAGGAUAUACUAUUACAUGAGGAUCACCCAUGUUUGUUGGGUUGCAAUGU	315	323		
AUAAUCACAUGAGGAUCACCCAUGUACCGAGCUAAAGCUACAUAGGAUAUGACAAGUAUAGCUUGUCAGAAGGGUGAGUCUCGC			46.3	67.1
ACAUCGACAGGAUAUACGUGAGUGGAAAAAGUGUAUCCACUACAUGAGGAUCACCCAUGUAGAAGGGUCGAUGA	18.5	19.8		
UUGAGGUGCAAGAAGGAUCACAUGAGGAUCACCCAUGUGAUGUGAAGUCUCGAGAUUUUAUAUCGAUAGGAUAUUGCACCGAAC			5.13	5.33
UCCGCUCGAGGAUAUACAUGAGGAUCACCCAUGUUUCCCUGUUGCUUGGCCUCAGGAUGUAGAAGGCGACGCUA	17.6	19.8		
GUAGCUAUUAAAGGAUAUUCAUACCGGAGACGGACAUGAGGAUCACCCAUGUGGCGAAAGCCUUGGGAGAAGGUUAUUAGCUAC			452	17.7
AAAUCCGAAGGAUAUACAUCAAAAGCAAACUGACCCUCACGACAUGAGGAUCACCCAUGUAGAAGGUUGGAAAU	20.3	18.1		
UUAAUGUGAGGAUAUCAGGUGUGCUAGCGUACUGGUACAUCUGAGAAGGCACAUGAGGAUCACCCAUGUUUCUU	32.7	110		
UUAGACGUCGUAGGAUAUGUAGGAUAUUCCUACAUGAGGAUCACCCAUGUUGACAUGGAAGAAGGACAGAAGGACGAUGUCCAU			307	4.91
UUACUCAUGUAAGGAUAUGCAGCCGUUUCGGCUGCAGAAGGUACUAUAAUACAUGAGGAUCACCCAUGUCUAUUUAAUUUUUAC			42.6	24.2
CGUUAUGAUAGAGGAUAUGUAAUACAUGAGGAUCACCCAUGUUACAUGGGUAAUAUUAAUAAUUAACAGAAGGCUAUCCUUUCG	484	149		
GACCGAUAGUCAGGAUAUGCAUGGUUAGUUGAUUACAUGAGGAUCACCCAUGUAGAAGGGACUUUGGCGAAAUCCGUGAUGCGU	44.1	115		
GAUCCUUCUGUUAGGAUAUGCUUUGGGCUUUCGCAGCAGAAGGAACAUGAGGAUCACCCAUGUCCGAUGCCGUC	77.5	81.3		
CAAGGGUUAGGAUAUGGACGCUUAUAUUUGUAGCGGCGAAGCCAGAAGGAACAUGAGGAUCACCCAUGUUGGGA	60.4	108		
UUAAAUCAUGUAGGAUAUGCAUGGCGAAGCUACGCAGAAGGACAUGAGGAUCACCCAUGUUAUAGCUACCGAUUAAGGUGGCAA	92.9	246		
GGAGCACGCACAGGAUAUCCGGCGGCGCUCGUCGGAGAAGGGUGACAUGAGGAUCACCCAUGUACGUGCAACUCAGUUUGAGUG			95.6	40.4
UUAUGUCGCGUAGGAUAUCACUAGUGUUGUAAUUUAAUUGUAAUUACGAUGUGAGAAGGACGUACACAUGAGGAUCACCCAUGU	20.3	16.2		
CUUUUGUGAGGAUAUCAGUAGUAUAAAAUAAAAUAUACUACUGAGAAGGCACAUGAGGAUCACCCAUGUUCCUC	38.3	263		
GUCAGCAAAUAAGGAUAUACAACACUGCUUCGGCAGUGUAUUAAGAUCACAUGAGGAUCACCCAUGUAGAAGGUAUAAGCUGAU	6.98	24.5		
UGAUAGCACAGAGGAUAUGCGUUGUGUUCUCUCUACAUGAGGAUCACCCAUGUAGAAGGCUGUGCUAUCUAAGUCGGAAACGAU	8.81	36.9		
GAGUAGUUGAAAGGAUAUUGAUUAUUGUAGGAUCAAGAAGGUUCUAACAUGAGGAUCACCCAUGUAGGACUAUUCCUGUGUAUC			13	10.8
GGUGGCGUGAUAACGCUAGAUAUAACAUGAGGAUCACCCAUGUAGGAUAUCCCGCCGUGAGGGCGGGAGAAGGACAACCGAUGG	37.1	34.9		

Sequence	apparent Kd [1] [nM]	apparent Kd [2] [nM]	apparent Kd [3] [nM]	apparent Kd [4] [nM]
AGGUACAUGAGGAUCACCCAUGUAAGAGCCCUCAUGCGAUGUAGAAGGAUAAUGCGAGAAGAGCUAUAGGAUAUACAUGAGAAA	156	139		
CGAAGCCCGUAGAAGGGUGACAUGAGGAUCACCCAUGUGCGAGCGGAGGGAGUCAGCGGCUCGCCACAGGAUAUACGGAGCUCG			151	67.9
GUGCGGAACCUAGGAUAUCCGACAUGGACAGGUGGUAAGUCUCCCACAUGAGGAUCACCCAUGUAGGAGAAGGAGGAUCACGGG	6.84	7.39		
CUAUGAAGAAUAGGAUAUUCGAUCAAGAGGAUAGAAGAAGGGUUACAUGAGGAUCACCCAUGUAUGCACAUGAGGAUCCCUUAG	98.4	107		
GGCGAAGUAGGAUAUACAUGAGGAUCACCCAUGUAACCUGAUGGCGUAGGUCUUCUAUGUAGAAGGGCUACGCC	15.9	16.9		
GGAUGAUUAAUAGGAUAUUAUUUGUAAUUUGGUUAAGAAGGAUUAAUGAUUUAAACGACCUGUUACAUGAGGAUCACCCAUGUU			95.5	74.1
GGAUUACAAAUUUAUUUAAUUCACAUGAGGAUCACCCAUGUGUAGGAUAUGCUAGUUAAGUAAUAGCAGAAGGACAUGUGCCUU	8.82	9.26		
AGCGGAGACAUGAGGAUCACCCAUGUCAGUGCCGGCGAUACCAGAAGGCCCGGCGGGCCUCGCCGGGAGGAUAUGGGUUCAACA			13.1	8.39
GCACGAGACUAAGGAUAUGGAGUGUCUACAUUAAACAUGAGGAUCACCCAUGUAGAGAGUAUGAUUCAGAAGGUAGAGACGUGC			53.6	25.2
UAGUGAUUGCAAGGAUAUGCUAGUUUUUAUUUGUGUUUGAUAACAAACAUGAGGAUCACCCAUGUGCAGAAGGUGCUAGAUAUG			566	510
AACAUGAGGAUCACCCAUGUACGCUGUAAUUACUCGCGUUGGCAGGAUAUGGGUUGGCUUCCGUCCCAGAAGGGUCAAGAUAAA			253	105
AGCUAGUGAGGAUAUACGAACAUGUCAAAAGACGUGAAAUAACAUGAGGAUCACCCAUGUAGAAGGCACUAGCA	19.2	16.7		
AAGCACAGAGGAUAUACAUGGGUAAAAAAAAAAAAAAAAAAACAUGAGGAUCACCCAUGUAGAAGGCUGUGCAA	81.6	67		
GAUUAUAAGUAAGGAUAUGUAUAUGAAACAUAUACAGAAGGUACAUGAGGAUCACCCAUGUUCUUGCAGCGCGAAUAUGUAAUC	18.9	27.7		
UCAUUGGUAGUGAGGAUAUCGGUGUGAUGGAAUGACGAGAAGGCACAUGAGGAUCACCCAUGUAAGAUUGGGCU	314	436		
UGGGCUACGUGGUCCGCCAGACGUAGAAGGGUCUACAUGAGGAUCACCCAUGUGACCGUUAGUGGACAGGAUAUACGCGGAGUG	8.38	22.8		
UUGCCUCAGAACAUGAGGAUCACCCAUGUGCUGCGGGCAACGUAGGAUAUGAUGGUAUGAUACCGUCAGAAGGAUGAUGGUACC			5.86	5.32
AACUAACAUGAGGAUCACCCAUGUCAGGAUAUGCAACGAUCGAUCGAUCGAUCGAUCAGCAGAAGGGACACUAA	20.1	36		
UAAACACCCUCAUGUGCCUGAGGACAUGAGGAUCACCCAUGUAAGGAUAUAGCCAUUAAAUCUAACUAGAAGGUAUAGGAAAUC	597	476		
UUAAAUCAUGUAGGAUAUGCAUGGCGAAGCUACGCAGAAGGACAUGAGGAUCACCCAUGUGCUAGCGUCUGGAAACAGAUGCAA	56	269		
GCACUGGAUGUAGGAUAUCAGGACGAUAAGUCCUGAGAAGGACAUGAGGAUCACCCAUGUGCUCAAUAACCAGUGCAUAAUAUA	14.5	20.3		
CGUGACUCAGGAUAUCUAUAGUGUCACAUGAGGAUCACCCAUGUCCAGCGAAAGCUGGAGGGAGAAGGGAGUCACG	96.7	39.9		
UUAUAUUUACAAGGAUAUCAAUUAUUUAUACUUCCUACAUGAGGAUCACCCAUGUUUUUAUAUUUUGAGAAGGUGUAAUGUCGG			38.5	33.7
GUGAGGUCAGGAUAUGCAUGGCGGGACUUGCGUCGUGGCGUGGAGAAGGGACAUGAGGAUCACCCAUGUGGAGA	73	63.1		
GUAGCAUACCGAGGAUAUUCCGGGCAUAAAUAAACAUGAGGAUCACCCAUGUGGCGAAAGCCUAGGGAGAAGGCGGAAUGCUAC			15.2	13.6
GUAUAUAUUACAUGAGGAUCACCCAUGUCAGAACGGGUAAUCAGAAGGUAUUAUUAGAGAAAGGGUAAGGAUAUGAUUAUAUAC			577	321
GUAGAGUAGUGAGGAUAUACGAGUUCGAUAGAACGGCGAUCCAUUAAUACAUGAGGAUCACCCAUGUAGAAGGCACUUCUCUAC	6.4	69.3		
